This data set is described as follows: Toxicity liver stage against HepG2, at 10uM. It counts as cell-based. Details: test concentration 10 uM, cell line HepG2-A16-CD81EGFP. As to conditions: human, HepG2-A16-CD81EGFP cells; read-out: INHIBITION
The procedure, abridged: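 Uninfected HepG2-A16-CD81EGFP cells, 3 × 10^3 per well, 1536-well, plated on prespotted compound at 10 μM final, parasite-free screening media added to match infected plates; puromycin 10 μM positive, DMSO 0.5% negative; run in parallel with 48 h PbLuc assay at 37 °C, 5% CO2; viability by CellTiter-Glo luminescence, normalized to controls.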
On to `CCOCc1ncn2c1CN(C(=O)c1ccoc1)CC2`, for which the cytotoxicity at 10 µM was -72.6%.

Regarding `Cc1cc(C)c(C(=O)NC2CCN(c3ncccc3C#N)CC2)c(=O)[nH]1`, the cytotoxicity at 10 µM worked out at 7.24%.

Consider `CC(C)CNC(=O)CCN1C(=O)CCc2cc(F)ccc21`, for which the cytotoxicity at 10 µM was 8.17%.

As to `CCC1CCCCN1S(=O)(=O)c1c(N)noc1C` (configuration not stated), the cytotoxicity at 10 µM is 9.5%.

As for `CN(C)CC1CSCCCN1C(=O)c1ccc(-n2cccc2)cc1` (configuration not stated), the cytotoxicity at 10 µM was determined as 10%.

Consider `Cc1csc(NCC(=O)c2c[nH]c3ccccc23)n1`, for which the cytotoxicity at 10 µM came out at 22.4%.

`COc1ccc2c(c1)CCN2Cc1nc2c(cnn2C)c(=O)[nH]1`: the cytotoxicity at 10 µM is -10.3%.

Regarding `CC1CCCN(C(=O)c2ncncc2Cl)C1` (configuration not stated), the cytotoxicity at 10 µM came out at 8.43%.

In the case of `C=Cn1ncc(CN2C[C@@H]3C[C@@H](O)CN3C[C@@H]2Cc2ccccc2)c1C`, the cytotoxicity at 10 µM is 4.02%.

As for `N#Cc1ccc(OCCOc2ccccc2C(=O)N2CCOCC2)cc1`, the cytotoxicity at 10 µM is -7.38%.

Consider `CCOc1ccc(N2CCCN=C2NC(=O)c2ccc(Cl)cc2)cc1`, for which the cytotoxicity at 10 µM is 8.1%.

As for `CCN(CC)CCn1cc(NC(=O)Nc2ccccc2OC)cn1`, the cytotoxicity at 10 µM is 12.7%.

In the case of `CNc1nc(CNC(=O)Nc2ccccc2SC)cs1`, the cytotoxicity at 10 µM was -7.95%.

`CCOC(=O)NC(=O)CSC(C)c1ccccc1F` (configuration not stated): the cytotoxicity at 10 µM was -15.1%.

Turning to `CC(C)n1cc(S(=O)(=O)NCCc2nnc3ccccn23)cn1`, the cytotoxicity at 10 µM came out at 7.07%.

In the case of `Cn1cccc1C(=O)N1CCC2(CC1)CN(c1ccsc1)C(=O)CO2`, the cytotoxicity at 10 µM was -76.9%.

As for `Cn1ncc(C(=O)OCC2CCN(c3ccccc3)C2)c1C(F)F` (configuration not stated), the cytotoxicity at 10 µM was -5.44%.

`CN(C)c1ccc2c(c1)CN(C(=O)c1ccnnc1)C2c1cnco1` (configuration not stated): the cytotoxicity at 10 µM turned out to be 0.841%.

For `CCc1ncc2c(n1)CN(CC(=O)Nc1cc(C)on1)CC2`, the cytotoxicity at 10 µM was 0.049%.

Regarding `CCS(=O)(=O)N(C)C1CCN(C(=O)c2cccc(Cl)c2)CC1`, the cytotoxicity at 10 µM is -13.7%.

In the case of `O=C(NCC(=O)N1CCCC(n2cncn2)C1)OCc1ccccc1` (configuration not stated), the cytotoxicity at 10 µM was -13.5%.

Turning to `NC(=O)C1CCCN1C(=O)c1cccc2c1OCO2` (configuration not stated), the cytotoxicity at 10 µM was -9.56%.

On to `COc1ccc2nnc(CCC(=O)Nc3nc4c(s3)CCCCC4)n2n1`, for which the cytotoxicity at 10 µM was determined as 4.98%.

Regarding `Cc1noc(C(C)C)c1C(=O)NCc1cccc(N(C)C)c1`, the cytotoxicity at 10 µM was -1.91%.

`O=c1cc(CN2C[C@@H]3CC[C@H]2CN(Cc2ccccc2)C3)[nH]c(=O)[nH]1`: the cytotoxicity at 10 µM turned out to be 8.89%.

In the case of `CC(Cc1ccco1)NS(=O)(=O)N1CCCCC1` (configuration not stated), the cytotoxicity at 10 µM is -0.867%.

For `CCN1CCC(CNC(=O)c2cc(Cl)c[nH]2)CC1`, the cytotoxicity at 10 µM is -9.4%.

With `Nc1nc2c(c(NCc3nc(-c4ccncc4)n[nH]3)n1)CCCC2`, the cytotoxicity at 10 µM is -0.0554%.

In the case of `CCS(=O)(=O)CC(=O)N1CCCC(c2noc(C(C)C)n2)C1` (configuration not stated), the cytotoxicity at 10 µM is -4.78%.

As for `CC(C)N1CC(C(=O)NCCc2csc(-c3ccncc3)n2)CC1=O` (configuration not stated), the cytotoxicity at 10 µM is -21%.

For `O=C(c1ccc[nH]1)N1CCCn2cnc(COCC3CC3)c2C1`, the cytotoxicity at 10 µM was -73.6%.

Regarding `O=C(NCc1ccccc1-n1cccn1)N1CCN2CCCCC2C1` (configuration not stated), the cytotoxicity at 10 µM is -1.2%.

As to `CN(C)c1ncnc2c1CCN(C(=O)CN1CCCCC1)C2`, the cytotoxicity at 10 µM was -0.747%.

As to `COCCN(Cc1ccccn1)C(=O)Nc1cccnc1N1CCCC1`, the cytotoxicity at 10 µM was 4.03%.

Turning to `COCc1c(C(=O)N2CCCC(C(=O)c3ccccc3)C2)noc1C` (configuration not stated), the cytotoxicity at 10 µM is -2.54%.

`Cc1ccc(C)c(OC(C)C(=O)NCCNc2cccnc2)c1` (configuration not stated): the cytotoxicity at 10 µM amounted to 1.32%.

On to `Cc1cc(C)n(CC2CCCN2C(=O)c2ccnc(N(C)C)c2)n1` (configuration not stated), for which the cytotoxicity at 10 µM was -16.8%.

In the case of `Cc1ccc(NC2CCN(C(=O)CCc3ccncc3)CC2)nn1`, the cytotoxicity at 10 µM was -9.43%.

As to `Cc1ccc(CN2CC[C@H]3OCC[C@@H](C(=O)NCC4CC4)[C@@H]3C2)o1`, the cytotoxicity at 10 µM was 0.951%.

In the case of `NC(=O)CN1CCCN(C(=O)Cc2ccc(F)cc2)CC1`, the cytotoxicity at 10 µM is -9.17%.

Turning to `Cn1nc(-c2ccccc2)c(Cl)c1C(=O)O`, the cytotoxicity at 10 µM was -45%.

On to `COc1ccc(CN2CCn3cncc3C2)cc1Cn1cncn1`, for which the cytotoxicity at 10 µM was determined as 7.55%.

With `Cc1c(C2CCCN(C(=O)c3ccncc3)C2)n2c(nc1=O)CCC2` (configuration not stated), the cytotoxicity at 10 µM is -21.8%.

Consider `CSCCC(Nc1nc(C)cc(C)n1)C(=O)NCC1CCOCC1` (configuration not stated), for which the cytotoxicity at 10 µM is -3.45%.

`Cc1nn(CCO)c(C)c1CN1CCN(C2CCCCC2)C(=O)C1`: the cytotoxicity at 10 µM was 0.541%.

In the case of `Cc1nn(C)c(N(C)C)c1CNCC(O)COc1ccccc1` (configuration not stated), the cytotoxicity at 10 µM is -0.0582%.

Turning to `CCOc1ccccc1N1CCN(C(=O)NCc2cc[nH]n2)CC1`, the cytotoxicity at 10 µM amounted to 5.48%.

On to `O=C(c1cccc(F)c1Cl)N(CCO)CC1CC1`, for which the cytotoxicity at 10 µM worked out at 0.684%.

With `CC(C)N1CCO[C@H]2CN(C(=O)c3ccoc3)C[C@H]21`, the cytotoxicity at 10 µM was -0.207%.

For the molecule `CC(C)c1noc(-c2ccc(-n3cnc(C(=O)O)c3)nc2)n1`, the cytotoxicity at 10 µM was -2.06%.

Consider `Cn1cnc2c1CCN(CCS(=O)(=O)c1ccc(Cl)cc1)C2`, for which the cytotoxicity at 10 µM is -6.67%.

In the case of `CNc1ccnc(NCCSc2nccn2C)n1`, the cytotoxicity at 10 µM was -42.6%.

Regarding `Cc1nccc(C(=O)N2CCCN(Cc3nccn3C(C)C)CC2)n1`, the cytotoxicity at 10 µM is -10.2%.

As for `Cc1nn(C)c2nc(-c3ccccn3)nc(NCCC3CCCN3C)c12` (configuration not stated), the cytotoxicity at 10 µM came to 1.91%.

As for `c1cncc(CN2CCC(c3ccnc4nccn34)C2)c1` (configuration not stated), the cytotoxicity at 10 µM was found to be 5.78%.

On to `COCC(=O)N1CCCCC1c1ccnc(Nc2cnccn2)n1` (configuration not stated), for which the cytotoxicity at 10 µM was -24.1%.

Turning to `CCc1cc(CN(Cc2cccnc2)C2CN3CCC2CC3)on1` (configuration not stated), the cytotoxicity at 10 µM is 2.09%.

With `CCCc1ncc(C(=O)c2ccc(OC)cc2)n1C`, the cytotoxicity at 10 µM is 22.3%.

With `CCN(CC1CCOC1)C(=O)c1ccc(N2CCOCC2)c(F)c1` (configuration not stated), the cytotoxicity at 10 µM is -2.45%.

On to `Cn1ccc(CN2CCC(CCc3ccc(O)cc3)CC2)cc1=O`, for which the cytotoxicity at 10 µM turned out to be 1.2%.

With `CCNC(=O)N1CCC(Cc2cccc(C(N)=O)c2)C1` (configuration not stated), the cytotoxicity at 10 µM came out at 2.92%.

Consider `CC(C)(C)NC(=O)CNc1ccc(C#N)c(C(F)(F)F)c1`, for which the cytotoxicity at 10 µM was -1.28%.

Regarding `CCC(=O)N1CCCCC[C@@H]2[C@@H]1[C@H](c1cccc(F)c1)CN2C`, the cytotoxicity at 10 µM is 8.63%.

On to `COCCC1(C(=O)O)CCCN(C(=O)c2cc(Cl)ccc2F)C1` (configuration not stated), for which the cytotoxicity at 10 µM was -2.79%.

Turning to `CCc1nc(C2CCCN(C(=O)c3ccc(Cl)cc3)C2)no1` (configuration not stated), the cytotoxicity at 10 µM is 5.71%.

Take `COCc1ncn2c1CN(C(=O)c1ccc[nH]1)CC2`: the cytotoxicity at 10 µM was 1.84%.

On to `Cc1cc(C)nc(N(C)CCN(C)C2CCCC2)n1`, for which the cytotoxicity at 10 µM was -5.88%.

Take `O=C1NCC(C(=O)Nc2ncc(Cc3ccccc3F)s2)N1` (configuration not stated): the cytotoxicity at 10 µM was -1.11%.

As for `c1ccc(O[C@@H]2CO[C@@]3(CCCN(CC4CCOCC4)C3)C2)nc1`, the cytotoxicity at 10 µM is -82.6%.

In the case of `CNc1cccc(C2CCCN(C(=O)c3cnccn3)C2)n1` (configuration not stated), the cytotoxicity at 10 µM was -19.2%.

For `Cn1ncnc1-c1ccnc(N2CCC(C(O)c3cccs3)CC2)n1` (configuration not stated), the cytotoxicity at 10 µM was -39.2%.

Regarding `CC(=O)N1CC(=O)N(c2ccccc2)CC12CCN(Cc1ccsc1)C2` (configuration not stated), the cytotoxicity at 10 µM was 13.4%.
